From ChEMBL document CHEMBL3997800, “Discovery of Multitarget Agents Active as Broad-Spectrum Antivirals and Correctors of Cystic Fibrosis Transmembrane Conductance Regulator for Associated Pulmonary Diseases” (J Med Chem, 2017)
The source made the active and inactive calls. The rule behind the calls is not given here.

Assays:
Coxsackievirus B3 = assay: Antiviral activity against Coxsackievirus B3 after 2 to 3 days by cell based MTS assay; assay type: functional; details: Enterovirus B
[1] = molecular target: PI3-kinase p110-alpha/p85-alpha (Homo sapiens) (UniProt P27986+P42336); assay: Inhibition of full length recombinant human N-terminal His6-tagged PI3Kalpha (1 to 1068 residues)/full length human N-terminal myc-tagged P85alpha (1 to 724 residues) expressed in Sf9 insect cells assessed as residual activity at 100 uM using PI : PS as substrate in presence of [gamma-33P]-ATP by scintillation counting method relative to control
rhinovirus A2 = assay: Antiviral activity against Rhinovirus 2 after 2 to 3 days by cell based MTS assay; assay type: functional
[2] = Inhibition of full length recombinant His6-tagged PI4K3alpha (unknown origin) expressed in Sf9 insect cells assessed as residual activity at 100 uM using PI : PS as substrate in presence of [gamma-33P]-ATP by scintillation counting method relative to control; details: Homo sapiens
rhinovirus B14 = assay: Antiviral activity against Rhinovirus 14 after 2 to 3 days by cell based MTS assay; assay type: functional
[3] = Selectivity index, ratio of CC50 for human RD cells assessed as change in cell morphology to EC50 for Enterovirus 71; assay type: toxicity; details: read-out: Ratio CC50/EC50
In short: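 SI is CC50/EC50. CC50 is from microscopically detected morphology change in uninfected RD cells and EC50 from the EV71 CPE-reduction assay in RD cells.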

[4] = Inhibition of full length recombinant His6-tagged PI4K3beta (unknown origin) expressed in Sf9 insect cells using PI : PS as substrate in presence of [gamma-33P]-ATP by scintillation counting method; parameters: species or system Homo sapiens
Enterovirus A71 [5] = assay: Antiviral activity against Enterovirus 71 infected in RD cells assessed as reduction in virus-induced cytopathic effect incubated for 2 to 3 days; assay type: functional, cell-based
In short: (§1)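 RD cells seeded at 20 000/well in MEM with 2% FCS and infected with EV71. Three 8-step 1:5 dilution series from 100 μM. Incubated 2-3 days until maximal CPE, then scored for CPE reduction. EC50 is the median of three dose-response curves.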

[6] = tested on: Cystic fibrosis transmembrane conductance regulator (Homo sapiens), P13569 [F508del]; assay: Corrector activity at CFTR F508 deletion mutant (unknown origin) expressed in HEK293 cells assessed as increase in steady-state level of F508 deletion mutant at plasma membrane at 10 uM preincubated for 24 hrs followed by compound washout by pHTomato dye based fluorescence imaging method; assay type: cell-based
Cystic fibrosis transmembrane conductance regulator (Homo sapiens), P13569 [F508del], sequence (P13569 as listed by the source): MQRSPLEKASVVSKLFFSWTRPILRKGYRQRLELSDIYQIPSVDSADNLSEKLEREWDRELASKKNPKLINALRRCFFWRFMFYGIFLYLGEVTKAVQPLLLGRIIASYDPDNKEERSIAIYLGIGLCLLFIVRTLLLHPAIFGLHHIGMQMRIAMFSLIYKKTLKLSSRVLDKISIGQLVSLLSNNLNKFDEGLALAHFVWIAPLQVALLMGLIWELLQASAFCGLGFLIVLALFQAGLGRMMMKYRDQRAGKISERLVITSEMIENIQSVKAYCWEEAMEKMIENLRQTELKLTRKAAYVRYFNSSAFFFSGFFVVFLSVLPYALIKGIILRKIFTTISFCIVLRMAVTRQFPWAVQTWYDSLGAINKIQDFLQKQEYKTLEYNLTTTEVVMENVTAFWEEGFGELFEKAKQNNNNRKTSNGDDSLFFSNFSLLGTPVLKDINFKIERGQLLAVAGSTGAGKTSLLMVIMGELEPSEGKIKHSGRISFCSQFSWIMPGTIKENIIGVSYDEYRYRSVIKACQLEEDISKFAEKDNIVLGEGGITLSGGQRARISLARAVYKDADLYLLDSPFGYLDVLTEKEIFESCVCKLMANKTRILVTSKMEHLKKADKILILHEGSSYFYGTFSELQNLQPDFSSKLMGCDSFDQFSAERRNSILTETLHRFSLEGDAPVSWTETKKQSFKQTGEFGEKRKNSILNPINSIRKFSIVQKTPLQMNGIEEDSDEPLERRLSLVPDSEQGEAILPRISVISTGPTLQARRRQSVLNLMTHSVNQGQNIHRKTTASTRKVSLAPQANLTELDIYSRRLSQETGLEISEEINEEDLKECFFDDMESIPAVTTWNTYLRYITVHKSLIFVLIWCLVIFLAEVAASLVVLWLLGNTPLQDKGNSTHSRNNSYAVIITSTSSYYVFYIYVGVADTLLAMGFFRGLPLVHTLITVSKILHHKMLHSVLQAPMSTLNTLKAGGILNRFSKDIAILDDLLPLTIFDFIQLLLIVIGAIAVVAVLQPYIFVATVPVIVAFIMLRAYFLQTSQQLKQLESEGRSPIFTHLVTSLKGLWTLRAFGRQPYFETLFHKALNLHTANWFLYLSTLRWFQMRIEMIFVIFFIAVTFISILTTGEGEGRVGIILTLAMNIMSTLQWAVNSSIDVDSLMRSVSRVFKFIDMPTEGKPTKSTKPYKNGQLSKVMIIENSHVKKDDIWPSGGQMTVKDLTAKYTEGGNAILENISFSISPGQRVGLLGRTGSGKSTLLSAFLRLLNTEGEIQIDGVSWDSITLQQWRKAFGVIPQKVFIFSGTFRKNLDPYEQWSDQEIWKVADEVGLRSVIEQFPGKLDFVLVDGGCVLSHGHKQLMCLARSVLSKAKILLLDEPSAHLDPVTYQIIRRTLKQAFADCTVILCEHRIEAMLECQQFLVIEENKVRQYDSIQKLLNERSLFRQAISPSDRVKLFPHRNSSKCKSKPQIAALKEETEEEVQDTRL
In short: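 HEK293 cells were transiently transfected (Lipofectamine 2000) with F508del-CFTR-pHTomato plus co-expressed soluble eGFP, then kept 24 h at 37 °C. Next, 24 h at 30 °C with 10 μM drug. Imaging in pH 7.4 HEPES buffer, then extracellular pH shifted to ~6.5 (MES) and ~8.8 (Tris). The eGFP-normalized fluorescence rise (ΔF) estimates membrane CFTR.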

Poliovirus 1 = assay: Antiviral activity against Poliovirus 1 after 2 to 3 days by cell based MTS assay; assay type: functional; details: Enterovirus C
In short: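 Vero cells seeded at 20 000/well in MEM with 2% FCS. Three 8-step 1:5 dilution series from 100 μM, then virus, then cells; 2–3 days until maximal CPE. Read-out: 5% MTS for 1.5 h at 37°C, absorbance at 498 nm, expressed as % of untreated controls. EC50 taken as the median of 3 dose-response curves.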

[7] = Cytotoxicity against human RD cells after 2 to 3 days by MTS method; assay type: cell-based
In short: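 Uninfected RD cells, 20 000/well in 2% FCS medium, run in parallel with the antiviral assay. Three 8-step 1:5 dilution series from 100 μM, 2-3 days. Read-out by 5% MTS, 1.5 h at 37 °C, absorbance 498 nm, as % of untreated controls. CC50 is the 50% metabolic activity point, median of 3 curves.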

[8] = Cytotoxicity against human RD cells assessed as change in cell morphology by microscopic method; assay type: cell-based
In short: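 Uninfected, compound-treated RD cells were inspected by microscope. CC50 was taken from microscopically detectable alteration of cell morphology.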

enterovirus D68 = assay: Antiviral activity against Enterovirus 68 after 2 to 3 days; assay type: functional
[9] = tested on: Cystic fibrosis transmembrane conductance regulator (Homo sapiens), P13569 [F508del]; assay: Potentiator activity at CFTR F508 deletion mutant (unknown origin) expressed in HEK293 cells assessed as increase in aninon permeability at 10 uM […] by YFP probe based imaging method; assay type: cell-based
[10] = Selectivity index, ratio of CC50 for human RD cells to EC50 for Enterovirus 71; assay type: toxicity; details: read-out: Ratio CC50/EC50
In short: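 SI is CC50/EC50. CC50 is from the MTS assay on uninfected RD cells and EC50 from the EV71 CPE-reduction assay, both medians of three dose-response curves run in parallel.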

Echovirus E11 = assay: Antiviral activity against Echovirus 11 after 2 to 3 days; assay type: functional; details: Enterovirus B
Enterovirus A71 [11] = assay: Antiviral activity against Enterovirus 71 infected in RD cells assessed as reduction in virus-induced cytopathic effect; assay type: functional, cell-based; details: Enterovirus A; in short: as §1
[12] = Enterovirus A, RD, read-out: EC50

Row | Compound | Activity [1] [%] | Activity [2] [%] | IC50 ([4]; read-out: IC50) [µM] | EC50 (Enterovirus A71 [5]; [12]) [µM] | CC50 [7] [µM] | Activity [9] | selectivity ratio [10] | EC50 (Enterovirus A71 [5]) | also measured
1 | CCC(=O)Nc1nc(C)c(-c2csc(Nc3cccc(C(C)=O)c3)n2)s1 | 40 | 72 | 0.27 | 0.38 | 10.1 | inactive | 26.6 | – | EC50 (Coxsackievirus B3): 2.16 µM; EC50 (rhinovirus A2; Rhinovirus A, read-out: EC50): > 259 µM; EC50 (rhinovirus B14): Not Active; selectivity ratio [3]: 23.6; Activity [6]: Active; EC50 (Poliovirus 1): < 1.52 µM; CC50 [8]: 6.37 µM; EC50 (enterovirus D68): Not Active; EC50 (Echovirus E11): 0.97 µM
2 | CC(=O)c1cccc(Nc2nc(-c3sc(NC(=O)NC45CC6CC(CC(C6)C4)C5)nc3C)cs2)c1 | – | – | 12.4 | – | – | – | – | Not Active | –
3 | CC(=O)c1cccc(Nc2nc(-c3sc(NC(=O)c4ccc(C)cc4)nc3C)cs2)c1 | – | – | > 50 | > 55.7 | – | – | – | – | –
4 | CC(=O)c1cccc(Nc2nc(-c3sc(NC(=S)NC4CCCCC4)nc3C)cs2)c1 | – | – | > 50 | – | – | – | – | Not Active | –
5 | CC(=O)c1cccc(Nc2nc(-c3sc(NC(=O)c4ccc(I)cc4)nc3C)cs2)c1 | – | – | > 50 | > 44.6 | – | – | – | – | –
6 | CC(=O)Nc1nc(C)c(-c2c[nH]c(Nc3cccc(C(C)=O)c3)n2)s1 | – | – | > 50 | > 90.2 | 85.7 | – | – | – | CC50 [8]: 64.2 µM
7 | CC(=O)Nc1nc(C)c(-c2csc(Nc3cccc(O)c3)n2)s1 | – | – | 2.63 | – | – | – | – | Not Active | –
8 | CCC(=O)Nc1nc(C)c(-c2csc(Nc3ccc(N(C)C)cc3)n2)s1 | – | – | 50 | 8.58 | 51.6 | – | 6 | – | CC50 [8]: 142 µM
9 | CC(=O)c1cccc(Nc2nc(-c3sc(NC(=O)C(C)(C)C)nc3C)cs2)c1 | 93 | 71 | 0.32 | 0.27 | 7.94 | inactive | 29.4 | – | EC50 (rhinovirus A2; Rhinovirus A, read-out: EC50): 2.01 µM; EC50 (rhinovirus B14; Rhinovirus B, read-out: EC50): 4.85 µM; selectivity ratio [3]: 32.7; EC50 (Poliovirus 1): < 1.41 µM; CC50 [8]: 8.83 µM; EC50 (enterovirus D68; Enterovirus D, read-out: EC50): 1.38 µM; EC50 (Echovirus E11): 0.72 µM
10 | COc1cccc(Nc2nc(-c3sc(NC(C)=O)nc3C)cs2)c1 | 51 | 71 | 1.55 | 1.2 | 9.17 | inactive | 5.9 | – | –
11 | COc1ccc(-c2c(C)nn3c(NCCN4CCOCC4)cc(C)nc23)cc1OC | – | – | – | – | – | – | – | – | EC50 (Enterovirus A71 [11]): 0.73 µM
12 | CC(=O)c1cccc(Nc2nc(-c3sc(NC(=O)NC4CCCCC4)nc3C)cs2)c1 | – | – | 1.82 | 2 | 8.87 | – | 4.4 | – | –
13 | COc1ccc(Cl)cc1Nc1nnc(-c2csc(NC(=O)C(C)(C)C)n2)s1 | – | – | – | – | – | – | – | Not Active | IC50 [4]: Not Active
14 | CC(=O)Nc1nc(C)c(-c2csc(Nc3ccccc3)n2)s1 | 81 | 58 | 2.48 | 1.93 | 18.6 | inactive | 9.64 | – | –
15 | CC(=O)Nc1cccc(NC(=S)Nc2cccc(C(C)=O)c2)c1 | – | – | – | – | – | – | – | Not Active | IC50 [4]: Not Active
16 | CC(=O)Nc1nc(C)c(-c2csc(Nc3ccc(C(C)=O)cc3)n2)s1 | 100 | 73 | 3.71 | 0.68 | 5.59 | inactive | 8.2 | – | –
17 | CC(=O)Nc1nc(C)c(-c2csc(Nc3cccc(C(C)=O)c3)n2)s1 | 37 | 52 | 0.48 | 0.92 | 16.5 | inactive | 17.9 | – | EC50 (Coxsackievirus B3): 2.17 µM; EC50 (rhinovirus A2): Not Active; EC50 (rhinovirus B14; Rhinovirus B, read-out: EC50): > 268 µM; selectivity ratio [3]: 10.6; EC50 (Poliovirus 1): 3.09 µM; CC50 [8]: 9.73 µM; EC50 (enterovirus D68): Not Active; EC50 (Echovirus E11): 1.57 µM
18 | CC(=O)c1cccc(Nc2nc(-c3sc(NC(=O)C(F)(F)F)nc3C)cs2)c1 | 85 | 73 | 21.9 | 2 | 25.8 | inactive | 12.9 | – | EC50 (Coxsackievirus B3): 3.87 µM; EC50 (rhinovirus A2; Rhinovirus A, read-out: EC50): 10.6 µM; EC50 (rhinovirus B14; Rhinovirus B, read-out: EC50): 10.6 µM; selectivity ratio [3]: 15; EC50 (Poliovirus 1): 2.86 µM; CC50 [8]: 30.1 µM; EC50 (Echovirus E11): 3.51 µM
19 | COc1ccc(Cl)cc1Nc1nnc(-c2csc(NC(=O)C(C)(C)C)n2)o1 | – | – | – | – | – | – | – | Not Active | IC50 [4]: Not Active
20 | CC(=O)c1cccc(Nc2nc(-c3sc(NC(=S)Nc4ccccc4)nc3C)cs2)c1 | – | – | > 50 | – | – | – | – | Not Active | –
21 | CC(=O)c1cccc(NC(=S)Nc2cccc(NC(=O)C(C)(C)C)c2)c1 | – | – | – | – | – | – | – | Not Active | IC50 [4]: Not Active
22 | CC(=O)c1cccc(Nc2nc(-c3sc(NC(=O)NCc4ccc(Cl)cc4)nc3C)cs2)c1 | – | – | 3.95 | 4.77 | 20.9 | – | 4.4 | – | –
23 | CC(=O)c1cccc(Nc2nc(-c3sc(NC(=O)Nc4ccccc4)nc3C)cs2)c1 | – | – | 7.69 | – | – | – | – | Not Active | –
24 | CC(=O)c1cccc(Nc2nc(-c3sc(NC(=O)c4ccccc4)nc3C)cs2)c1 | 54 | 81 | 18.9 | 0.51 | 5.75 | inactive | 11.3 | – | EC50 (Coxsackievirus B3): 2.19 µM; EC50 (rhinovirus A2; Rhinovirus A, read-out: EC50): 2.05 µM; EC50 (rhinovirus B14; Rhinovirus B, read-out: EC50): > 230 µM; selectivity ratio [3]: 23.1; Activity [6]: Active; EC50 (Poliovirus 1): 2.23 µM; CC50 [8]: 11.8 µM; EC50 (enterovirus D68): Not Active; EC50 (Echovirus E11): 1.77 µM
